Results reported in ChEMBL document CHEMBL2074454, “Characterisation of human monocarboxylate transporter 4 substantiates its role in lactic acid efflux from skeletal muscle” (J Physiol, 2000).

B1: Monocarboxylate transporter 4 (Homo sapiens), O15427 (protein)
chain: MGGAVVDEGPTGVKAPDGGWGWAVLFGCFVITGFSYAFPKAVSVFFKELIQEFGIGYSDTAWISSILLAMLYGTGPLCSVCVNRFGCRPVMLVGGLFASLGMVAASFCRSIIQVYLTTGVITGLGLALNFQPSLIMLNRYFSKRRPMANGLAAAGSPVFLCALSPLGQLLQDRYGWRGGFLILGGLLLNCCVCAALMRPLVVTAQPGSGPPRPSRRLLDLSVFRDRGFVLYAVAASVMVLGLFVPPVFVVSYAKDLGVPDTKAAFLLTILGFIDIFARPAAGFVAGLGKVRPYSVYLFSFSMFFNGLADLAGSTAGDYGGLVVFCIFFGISYGMVGALQFEVLMAIVGTHKFSSAIGLVLLMEAVAVLVGPPSGGKLLDATHVYMYVFILAGAEVLTSSLILLLGNFFCIRKKPKEPQPEVAAAEEEKLHKPPADSGVDLREVEHFLKAEPEKNGEVVHTPETSV

Tests used:
[1] = molecular target: T1, Monocarboxylate transporter 4 (Homo sapiens, UniProt O15427); assay: TP_TRANSPORTER: inhibition of L-Lactate uptake (L-Lactate:30mM) in Xenopus laevis oocytes; assay type: functional, cell-based, Oocyte
T1 sequence (O15427 whole entry): B1 chain
How it was run: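 Human MCT4 cRNA (12 ng) injected into collagenase-treated stage V–VI oocytes, cultured 48–72 h at 18°C. Oocytes loaded with 5 μM BCECF-AM, 30 min, room temperature. Single oocyte superfused in uptake buffer pH 7.4 (NaCl isosmotically replaced). Inhibitor added simultaneously with 30 mM L-lactate at increasing concentrations. Initial acidification rate from first-order fit, as % of uninhibited rate. K0.5 from non-competitive fit, n=4–5 oocytes.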

[2] = molecular target: T2, Monocarboxylate transporter 4 (Homo sapiens) (UniProt O15427); assay: (§1) TP_TRANSPORTER: uptake in Xenopus laevis oocytes; assay type: functional, cell-based; details: Oocyte
T2 sequence (whole entry): B1 chain
How it was run: (§2)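 Stage V–VI oocytes were injected with 12 ng MCT4 or MCT1 cRNA and kept in Barth's medium at 18°C. They were assayed 48–72 h later after loading with 5 μM BCECF-AM (30 min, room temperature, pH 7.4 buffer). Single oocytes were superfused with monocarboxylate Na salt (isosmotic NaCl replacement). Initial acidification rate came from a first-order fit, normalised to L-lactate on the same oocyte, then Michaelis–Menten regression.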

[3] = substrate: O=C(O)CCCl; assay: as §1; assay type: functional, cell-based; details: Oocyte; how it was run: as §2
[4] = substrate: CCC(O)C(=O)O; assay: as §1; assay type: functional, cell-based; details: Oocyte; how it was run: as §2
[5] = substrate: CCC(=O)C(=O)O; assay: as §1; assay type: functional, cell-based; details: Oocyte; how it was run: as §2
[6] = substrate: CC(O)C(=O)[O-].[Na+]; assay: as §1; assay type: functional, cell-based; details: Oocyte; how it was run: as §2
[7] = substrate: COC(=O)[C@H](C)Cl; assay: as §1; assay type: functional, cell-based; details: Oocyte; how it was run: as §2
[8] = substrate: CC(C)CC(=O)C(=O)O; assay: as §1; assay type: functional, cell-based; details: Oocyte; how it was run: as §2

Molecule	IC50 [1] [µM]	Activity [2]	other results
N#C/C(=C\c1ccc(O)cc1)C(=O)O [alpha-CYANO-4-HYDROXYCINNAMIC ACID]	991		
O=C(O)C(=O)Cc1ccccc1		is not a substrate [-]	
O=C(CCc1ccc(O)cc1)c1c(O)cc(O)cc1O [PHLORETIN]	41		
O=C(O)c1cc([N+](=O)[O-])ccc1NCCCc1ccccc1 [5-NITRO-2-PHENYLPROPYLAMINOBENZOIC ACID [NPPB]]	240		
O=CC(=O)O		is not a substrate [-]	
O=C[O-].[Na+]		is not a substrate [-]	
O=C(O)O		is not a substrate [-]	
O=C(O)CCCO		is not a substrate [-]	
p-Chloromercuribenzenesulfonate			IC50 ([1]; oocyte): 21 µM
CC(C)Cn1c(=O)n(C)c(=O)c2[nH]cnc21 [ISOBUTYLMETHYLXANTHINE]	970		
NC(=O)C(=O)O		is not a substrate [-]	
B1			Km [3]: 51 mM; Km [4]: 56 mM; Km [5]: 57 mM; Km [6]: 28 mM; Km [7]: 46 mM; Km [8]: 95 mM
